Data from PMC3873001 (Bioorganic & medicinal chemistry, 2013).

How the values were obtained:
[1] = tested on: T. b. rhodesiense bloodstream form trypomastigotes (STIB 900); experiment: In vitro growth inhibition of T. b. rhodesiense bloodstream form trypomastigotes; format: cell-based, Trypanosoma b. rhodesiense; conditions: for reduction of anti-HAT activity compared to 3-nitrotriazole counterpart: 2-nitroimidazole analog vs 3-nitrotriazole counterpart (13 vs 9; 14 vs 11); for IC50: Trypanosoma brucei, RHODESIENSE|STIB900, read-out: T.b.rhod. IC-50; for SI (T.b.rhod.): SI = IC50 in L6 cells / IC50 in T.b. rhodesiense; for activity designation against T.b. rhodesiense: TDR criteria on IC50
[2] = tested on: T. cruzi amastigotes (Tulahuen C4) in infected L6 myoblasts; experiment: In vitro growth inhibition of T. cruzi amastigotes in infected L6 myoblasts; format: cell-based; conditions: for reduction of antichagasic activity compared to 3-nitrotriazole counterpart: 2-nitroimidazole analog vs 3-nitrotriazole counterpart (13 vs 9; 14 vs 11); for reduction of antichagasic activity compared to 5: compared to compound 5; for IC50: Trypanosoma cruzi, TULAHUEN, L6, read-out: T. cruzi IC-50
[3] = Cytotoxicity assessment using L6 cells; format: cell-based; conditions: rat, L6 cells (rat skeletal myoblasts)
Summary of the method: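 Rat skeletal myoblasts (L6) were tested for growth inhibition as the host-cell toxicity counterpart to the parasite assays. IC50 was calculated by linear regression from sigmoidal dose-inhibition curves. Values are means of two independent assays, varying by less than ±50%.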

[4] = tested on: L. donovani axenic amastigotes (MHOM-ET-67/L82); experiment: In vitro growth inhibition of axenically cultured L. donovani amastigotes; format: cell-based, Leishmania donovani; conditions: for IC50: Leishmania donovani, read-out: L.don. axen. IC-50; for SI (L.don. axen.): SI = IC50 in L6 cells / IC50 in L. donovani

For `COc1ccc(N2CCN(CCCn3ccnc3[N+](=O)[O-])CC2)cc1.Cl.Cl` [Compound 13, 1-(4-methoxyphenyl)-4-[3-(2-nitro-1H-imidazol-1-yl)propyl]piperazine dihydro-chloride], the “reduction of anti-HAT activity compared to 3-nitrotriazole counterpart” value [1] was roughly 2 fold and the “reduction of antichagasic activity compared to 3-nitrotriazole counterpart” value [2] was “about 62 fold”.
In the case of `Cl.Cl.O=[N+]([O-])c1ncn(CCCN2CCN(c3ncccn3)CC2)n1` [Compound 4, 2-{4-[3-(3-nitro-1H-1,2,4-triazol-1-yl)propyl]piperazin-1-yl}pyrimidine dihydrochloride], the “reduction of antichagasic activity compared to 5” value [2] is reported as 2 fold.
Work on `Cl.Cl.O=[N+]([O-])c1ncn(CCCN2CCN(Cc3ccc(C(F)(F)F)cc3)CC2)n1` [Compound 1] yielded an IC50 [1] of 1.38 µM, an IC50 [2] of 0.34 µM and an IC50 [3] greater than 191 µM. The IC50 [4] was 58.1 µM and the “SI (L.don. axen.)” value [4] was greater than 3.
Compound `O=[N+]([O-])c1nccn1CCCCNc1nc2ccc(Cl)cc2s1` [Compound 20, 6-chloro-N-[4-(2-nitro-1H-imidazol-1-yl)butyl]-1,3-benzothiazol-2-amine] has an IC50 [4] of 7.3 µM.
For `Cl.Cl.O=[N+]([O-])c1ncn(CCCN2CCN(c3ccc(C(F)(F)F)cc3)CC2)n1` [Compound 3], the “SI (T.b.rhod.)” value [1] was 10, the IC50 [1] was 5.33 µM and the IC50 [2] was 0.04 µM. The IC50 [4] was 25.9 µM and the “SI (L.don. axen.)” value [4] was 2.
For `Cl.Cl.Cl.Cl.O=[N+]([O-])c1ncn(CCCN2CCN(c3ccc(Cl)c(Cl)c3)CC2)n1` [Compound 7, 1-(3,4-dichlorophenyl)-4-[3-(3-nitro-1H-1,2,4-triazol-1-yl)propyl]piperazine dihydrochloride], the “activity designation against T.b. rhodesiense” value [1] was “active”.
In the case of `COc1ccc(N2CCN(CCCn3cnc([N+](=O)[O-])n3)CC2)cc1` [Compound 9, 1-(4-methoxyphenyl)-4-[3-(3-nitro-1H-1,2,4-triazol-1-yl)propyl]piperazine dihydro-chloride], the IC50 [3] is reported as 125 µM.
For `O=[N+]([O-])c1ncn(CCCNc2nc3ccc(Cl)cc3s2)n1` [Compound 15, 6-chloro-N-[3-(3-nitro-1H-1,2,4-triazol-1-yl)propyl]-1,3-benzothiazol-2-amine], the “activity designation against T.b. rhodesiense” value [1] was “active” and the “activity designation against L. donovani” value ([4]; TDR criteria on IC50) was “moderately active (IC50 = 1.0-6.0 μM)”.
For `O=[N+]([O-])c1ncn(CCCCNc2nc3ccc(Cl)cc3s2)n1` [Compound 17, 6-chloro-N-[4-(3-nitro-1H-1,2,4-triazol-1-yl)butyl]-1,3-benzothiazol-2-amine], the “activity designation against T.b. rhodesiense” value [1] was “active”.
In the case of `Cl.Cl.Cl.Cl.O=[N+]([O-])c1nccn1CCCN1CCN(Cc2ccc(Cl)c(Cl)c2)CC1` [Compound 14, 1-[(3,4-dichlorophenyl)methyl]-4-[3-(2-nitro-1H-imidazol-1-yl)propyl]piperazine dihydrochloride], the “reduction of anti-HAT activity compared to 3-nitrotriazole counterpart” value [1] is reported as roughly 14 fold and the “reduction of antichagasic activity compared to 3-nitrotriazole counterpart” value [2] is reported as “about 33 fold”.
In the case of `Cl.Cl.O=[N+]([O-])c1ncn(CCCCN2CCN(Cc3ccc(C(F)(F)F)cc3)CC2)n1` [Compound 2], the “SI (T.b.rhod.)” value [1] is reported as 99, the IC50 [1] is reported as 1.2 µM and the IC50 [2] is reported as 0.412 µM. For the same compound, the IC50 [4] was 44.5 µM and the “SI (L.don. axen.)” value [4] was 3.
In the case of `O=[N+]([O-])c1ncn(CCCN2CCN(c3ccncc3)CC2)n1` [Compound 6, 1-[3-(3-nitro-1H-1,2,4-triazol-1-yl)propyl]-4-(pyridin-4-yl)piperazine], the “reduction of antichagasic activity compared to 5” value [2] is reported as “more than 10 fold”.
